For assay [1], the target named is T1, Tyrosine-protein phosphatase non-receptor type 11 (Homo sapiens) (UniProt Q06124).
T1 sequence (whole entry): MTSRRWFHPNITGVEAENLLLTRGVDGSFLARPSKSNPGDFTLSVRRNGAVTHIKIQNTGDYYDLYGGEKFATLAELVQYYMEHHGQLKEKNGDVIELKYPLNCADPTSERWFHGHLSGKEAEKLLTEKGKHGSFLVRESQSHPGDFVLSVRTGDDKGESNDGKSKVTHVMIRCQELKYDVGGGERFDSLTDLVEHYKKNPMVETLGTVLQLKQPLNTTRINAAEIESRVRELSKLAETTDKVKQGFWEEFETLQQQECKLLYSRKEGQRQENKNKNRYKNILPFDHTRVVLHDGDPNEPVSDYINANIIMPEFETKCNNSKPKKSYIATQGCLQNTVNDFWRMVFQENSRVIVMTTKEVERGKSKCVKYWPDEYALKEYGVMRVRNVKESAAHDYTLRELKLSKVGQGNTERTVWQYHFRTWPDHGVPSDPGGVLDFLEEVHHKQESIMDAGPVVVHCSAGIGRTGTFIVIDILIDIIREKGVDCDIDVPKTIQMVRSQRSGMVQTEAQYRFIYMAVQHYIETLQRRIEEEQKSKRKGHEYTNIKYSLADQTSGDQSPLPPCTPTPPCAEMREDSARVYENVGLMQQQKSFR
The experiment in a line: Mixed type inhibition of human wild-type full length SHP2 assessed as substrate [Et] at 10 uM using H-Glu-Phe-pTyr-Ala-Glu-Val-Gly-Arg-Ser-Pro-Pro-Asp-Pro-Ala-Lys as substrate by Lineweaver-Burk plot analysis (reference value: 0.029 uM).

The target of assay [2] is T2, Tyrosine-protein phosphatase non-receptor type 11 (Mus musculus) (UniProt P35235).
T2 sequence (whole entry): T1 sequence (whole entry) with M450V, A550V, K590R
The experiment in a line: Inhibition of SHP2 in mouse Ba/F3 cells assessed as reduction in IL3-stimulated STAT5 phosphorylation pretreated for 4 hrs followed by IL3 stimulation and measured after 5 to 60 mins by Western blot analysis. In kind it is cell-based. A digest of the protocol: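 Ba/F3 cells starved overnight in serum- and cytokine-free RPMI1640. Treated with 20 µM compound for 4 h, then IL-3 (2 ng/mL) for the indicated times. RIPA lysates (50 µg) immunoblotted for p-Erk, p-Akt, p-Jak2 and p-Stat5, then reprobed for total proteins. Representative of three experiments.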

The test system of the next assay is NCI-H661. The assay can be described thus: Growth inhibition of human NCI-H661 cells after 48 hrs by cell proliferation-based assay. In kind it is functional. Put shortly: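 H661 (PTPN11 N58S/+) and H596 (WT PTPN11) lung cancer cells exposed to a concentration series for 48 h, DMSO as control. Cell number measured by One Solution proliferation assay. Triplicates from one of three repeated experiments.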

For assay [3], the target named is T1, Tyrosine-protein phosphatase non-receptor type 11 (Homo sapiens). The experiment in a line: Inhibition of wild type recombinant human SHP2 at 50 uM using H-Glu-Phe-pTyr-Ala-Glu-Val-Gly-Arg-Ser-Pro-Pro-Asp-Pro-Ala-Lys as substrate preincubated for 30 mins followed by substrate addition and measured after 30 mins by Malachite Green-reagent based assay. A digest of the protocol:
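Full-length SHP2 or SHP1 (0.1 µg) preincubated with compound 30 min at room temperature in 25 mM Tris-HCl pH 7.4, 50 mM NaCl, 5 mM DTT, 2.5 mM EDTA. Phospho-peptide substrate added to 50 µM final; 30 min at 30 °C. Released phosphate read by Malachite Green at OD620. IC50 from six concentrations; three experiments.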

Assay [4] has the same target. The experiment in a line: Stable inhibition of human wild-type full length SHP2 at 5 to 20 uM using H-Glu-Phe-pTyr-Ala-Glu-Val-Gly-Arg-Ser-ProPro-Asp-Pro-Ala-Lys as substrate followed by 3 times wash out with phosphate buffer by phosphatase assay.
Assay [5] addresses T2, Tyrosine-protein phosphatase non-receptor type 11 (Mus musculus). The experiment in a line: Inhibition of PTPN11 in PTPN11-expressing mouse embryonic fibroblasts assessed as inhibition of cell growth at 6 uM after 24 to 72 hrs by cell proliferation-based assay. A digest of the protocol: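 Ptpn11 fl/fl and Ptpn11 +/+ MEFs, both Ade-Cre+, infected with adeno-Cre, then given 6 µM compound or DMSO. Growth measured at 24, 48 and 72 h by One Solution proliferation assay. SHP2 loss confirmed by immunoblot. Triplicates from one of three experiments.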

Assay [6] has as its system T3, Tyrosine-protein phosphatase non-receptor type 11 (Homo sapiens), Q06124 [E76K].
T3 sequence (whole entry): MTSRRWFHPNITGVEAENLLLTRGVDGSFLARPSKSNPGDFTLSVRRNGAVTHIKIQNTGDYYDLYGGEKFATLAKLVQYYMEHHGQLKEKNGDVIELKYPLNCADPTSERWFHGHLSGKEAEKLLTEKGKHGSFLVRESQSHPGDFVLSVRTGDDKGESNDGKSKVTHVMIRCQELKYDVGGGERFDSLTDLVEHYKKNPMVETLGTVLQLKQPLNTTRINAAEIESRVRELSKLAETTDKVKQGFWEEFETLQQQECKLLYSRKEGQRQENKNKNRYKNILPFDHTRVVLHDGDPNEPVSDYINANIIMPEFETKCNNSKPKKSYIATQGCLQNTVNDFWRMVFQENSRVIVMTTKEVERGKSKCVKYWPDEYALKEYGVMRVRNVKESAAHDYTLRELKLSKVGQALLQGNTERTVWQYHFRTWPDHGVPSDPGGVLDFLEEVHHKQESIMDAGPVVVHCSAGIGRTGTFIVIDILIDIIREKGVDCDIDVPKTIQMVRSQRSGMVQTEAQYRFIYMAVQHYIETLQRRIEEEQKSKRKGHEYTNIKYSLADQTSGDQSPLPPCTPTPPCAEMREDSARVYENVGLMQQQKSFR
The experiment in a line: Inhibition of recombinant full length human GST-tagged SHP2 E76K mutant using phospho-peptide as substrate pre-incubated for 30 mins before substrate addition and measured after 30 mins.

The structures appear in SMILES notation. Positions count from the first letter of the chain named. Activity calls are given as the source filed them. The rule behind the calls is not given here.

Consider `CCOc1cc(O)c(C(=O)/C=C/c2ccc(Cl)cc2Cl)cc1CN1CCC=C(n2c(=O)[nH]c3ccccc32)C1`, for which the Activity in assay [1] came out at 0.029 µM. Besides, the inhibition entry in assay [2] and in assay [6] was “Dose-dependent effect” each time. Also, the “growth inhibition (GI)” value in the assay with NCI-H661 was “Dose-dependent effect”. In addition, the inhibition entry in assay [3] and in assay [4] was “Active” in each case. Besides, the “growth inhibition (GI)” value in assay [5] was “Active”.

Values taken from ChEMBL document CHEMBL4422612, “Small Molecule Inhibitor that Stabilizes the Autoinhibited Conformation of the Oncogenic Tyrosine Phosphatase SHP2” (J Med Chem, 2019).
